Assay results pooled from the literature.
Compare with care: the assays were run in different laboratories. pIC50: −log10 of the molar value.
ABCG2: Broad substrate specificity ATP-binding cassette transporter ABCG2 (ABCG2, Homo sapiens, UniProt Q9UNQ0)

| SMILES | tested on | assay | system | conditions | quantity | result |
| --- | --- | --- | --- | --- | --- | --- |
| C=CC1(C)CC(OC(=O)CSc2nc3ccccc3s2)C2(C)C(C)CCC3(CCC(=O)C32)C(C)C1O (stereo not drawn) | K562 | cell growth or viability | – | – | pIC50 | 4.42 |
| CCc1cc(-c2noc(-c3cc(OC)nc(C4CCCC4)c3)n2)cc(C)c1OC[C@@H](O)CO | – | – | Wistar rat, plasma | oral, 1 mg/kg, 3 h, single dose | concentration | 0.0627 µg/mL |
| Cc1noc(C)c1Cn1cc(N2C(=O)CN(Cc3cccc(O)c3)C2=O)cn1 | – | – | male Sprague-Dawley rat, plasma | oral, 100 mg/kg, 15 min | concentration | 0.0267 µg/mL |
| Cc1cc(C)cc(NC(=O)CN(C)S(=O)(=O)c2ccc3[nH]c4c(c3c2)CCCC4)c1 | K562 | cell growth or viability | – | – | pIC50 | 4.89 |
| COc1ccc2c(=O)n(C)c(-c3ccccc3)nc2c1 | – | – | male Sprague-Dawley rat, spleen | oral, 30 mg/kg, 15 min | concentration | 0.00753 µg/mL |
| C/C(O)=C(\C#N)C(=O)Nc1ccc(C(F)(F)F)cc1 | ABCG2 | – | Caco-2 | 1 µM, 2 h, pH 7.4 | Papp B→A | 334 nm/s |
| CO[C@H](C(=O)N1Cc2c(-c3ccc(C(=O)N4CCCc5ccccc54)cc3)cnn2C[C@H]1C(C)C)c1cnn(C)c1 (single isomer, unassigned) | ABCG2 | – | dog, MDCK-MDR1 | – | Papp B→A | 261 nm/s |
| COc1cccc(-c2n[nH]c(SCc3ccccn3)n2)c1OC | – | – | female Sprague-Dawley rat, plasma | intravenous, 1 mg/kg, 8 h, single dose | concentration | 0.0247 µg/mL |
| C[C@@H]1Cn2ncc(-c3ccc(C(=O)N4CCCc5ccccc54)cc3)c2CN1C(=O)Cc1ccccc1 | ABCG2 | – | dog, MDCK-MDR1 | – | Papp B→A | 160 nm/s |
| O=C(N/N=C/c1ccc2ccccc2c1)c1ccc(O)c(O)c1 | K562 | cell growth or viability | – | – | pIC50 | 4.54 |
| CO[C@H](C(=O)N1Cc2c(-c3ccc(C(=O)N4CCCc5ccccc54)cc3)cnn2C[C@H]1C(C)C)c1ccccc1 (single isomer, unassigned) | ABCG2 | – | dog, MDCK-MDR1 | – | Papp B→A | 84 nm/s |
| CN1CCN=C1c1ccc(NC(=O)c2ccc(C(=O)Nc3ccc(C4=NCCN4C)cc3)cc2)cc1 | K562 | cell growth or viability | – | – | pIC50 | 3.77 |
| CCOC(=O)[C@@]12C[C@@H]1[C@@H](n1ccc3c(NC)nc(C#Cc4ccc(Cl)s4)nc31)[C@H](O)[C@@H]2O | – | – | male Sprague-Dawley rat, plasma | oral, 1 mg/kg, 15 min | concentration | 0.00575 µg/mL |
| C[C@H](C(=O)N1Cc2c(-c3ccc(C(=O)N4CCCc5ccccc54)cc3)cnn2C[C@@H]1C)c1ccccc1 | ABCG2 | – | dog, MDCK-MDR1 | – | Papp B→A | 134 nm/s |
| Nc1ccc(S(=O)(=O)NC(=O)/C=C\c2ccccc2Cl)cc1 | K562 | cell growth or viability | – | – | pIC50 | < 3.70 |
| CO[C@H](C(=O)N1Cc2c(-c3ccc(C(=O)N4CCCc5ccccc54)cn3)cnn2C[C@H]1C(C)C)c1cnn(C)c1 (single isomer, unassigned) | ABCG2 | – | dog, MDCK-MDR1 | – | Papp B→A | 306 nm/s |
| CCC1(C)CC(OC(=O)CSc2nnc(N)[nH]2)C2(C)C(C)CCC3(CCC(=O)C32)C(C)C1O (stereo not drawn) | K562 | cell growth or viability | – | – | pIC50 | 4.67 |
| O=C(O)CSc1nnc(Br)n1-c1ccc(C2CC2)c2ccccc12 | ABCG2 | transporter uptake, inhibitor | Caco-2 | 30 µM, 2 h | inhibition | 27% |
